Reference: ChEMBL document CHEMBL1124291, “New actinomycin D analogues as superior chemotherapeutic agents against primary and advanced colon tumors and colon xenografts in nude mice” (J Med Chem, 1988)
pIC50: −log10 of the molar value.

Assays:
[1] = tested on: MC-38; test: Number of toxic deaths/number of mice in a group of non tumored mice treated in parallel with the tumor-bearing mice and observed for 100 days at a dose 0.15 mg/kg; value given as 1/9; format: toxicity, organism-based; design: dose 0.15 mg/kg; conditions: mouse, in vivo, 2400 h
Procedure, shortened: (§1)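 Non-tumored CDF1 mice were treated in parallel with colon 38 tumor-bearing mice: iv injections on days 1, 5 and 9, groups of nine. Deaths were counted over 100 days of observation and reported as toxic deaths / mice in group.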

[2] = tested on: HT-29; test: 50% inhibition of incorporationf precursor [3H]thymidine into DNA HT-29 cell lines; format: functional, cell-based; conditions: Homo sapiens, HT-29, 2 h
Procedure, shortened: (§2)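 HT-29 colon carcinoma monolayers, 10^4 cells per well, five wells per concentration. Drug exposure lasted 2 h, with [³H]thymidine and [2-¹⁴C]uridine (0.5 μCi each) added for the last hour. Cells were washed, trypsinized, counted and precipitated onto glass-fiber filters with 10% TCA. Acid-precipitable radioactivity was measured. IC50 is the concentration inhibiting 50% of incorporation; data are averages of replicate experiments.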

[3] = organism: Rattus norvegicus; test: Stimulation of NADPH oxidation in the presence of rat liver microsomes; format: functional
Procedure, shortened: (§3)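 Drug-stimulated superoxide generation with rat liver microsomal enzymes and NADPH as cofactor. NADPH oxidation was read at 340 nm. Adrenochrome formed from epinephrine was read at 480 nm, with or without superoxide dismutase. % stimulation = [(drug-stimulated rate − basal rate)/basal rate] × 100. Values are mean ± standard error of triplicate analyses.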

[4] = tested on: MC-38; test: Activity against advanced carcinoma C38 tumor in CDF1 Mice at dose 1.20 mg/kg measured as % inhibition of tumor; format: functional; conditions: Mus musculus
[5] = tested on: P388; test: Antitumor activity in P388/S(AMD sensitive) in male BDF1 mice measured as optimal dose
[6] = tested on: P388; test: 50% inhibition of incorporation precursor [14C]uridine into RNA P388 cell lines; format: functional, cell-based; conditions: Mus musculus
[7] = tested on: MC-38; test: Number of toxic deaths/number of mice in a group of non tumored mice treated in parallel with the tumor-bearing mice and observed for 100 days at a dose 1. 20 mg/Kg; value given as 4/9; format: toxicity, cell-based; conditions: mouse, in vivo, 2400 h; procedure, shortened: as §1
[8] = tested on: MC-38; test: Mean survival time of treated / untreated group x100. (number of over 100-day survivors/number of total mice in the group) at a dose 0.15 mg/kg; format: functional, Mus musculus
Procedure, shortened: (§4)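 CDF1 mice were implanted sc on day 0 with colon 38 adenocarcinoma fragments (70 mg) and given iv drug on days 1, 5 and 9. %T/C = median survival of treated / untreated × 100. Number of mice surviving over 100 days / group total is given in parentheses.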

[9] = tested on: P388 (Mus musculus); test: 50% inhibition of incorporation of precursor [3H]thymidine into DNA P388 cell lines; conditions: P388, 2 h
[10] = organism: Rattus norvegicus; test: The formation of adrenochrome from epinephrine in the presence of SOD(super oxide dismutase); + denotes ' Inhibited'; format: functional; procedure, shortened: as §3
[11] = tested on: MC-38; test: Activity against advanced carcinoma C38 tumor in CDF1 Mice at dose 0.30 mg/kg measured as % inhibition of tumor; format: functional; conditions: Mus musculus
[12] = tested on: MC-38; test: Number of toxic deaths/number of mice in a group of non tumored mice treated in parallel with the tumor-bearing mice and observed for 100 days at a dose 0.60 mg/kg; value given as 0/9; format: functional, Mus musculus; conditions: dose 0.6 mg/kg; procedure, shortened: as §1
[13] = tested on: HT-29; test: 50% inhibition of incorporationf precursor [3H]thymidine into RNA HT-29 cell lines; format: functional, cell-based; conditions: Homo sapiens, HT-29, 2 h; in the assay text read “[14C]uridine” for “[3H]thymidine”; procedure, shortened: as §2
[14] = tested on: MC-38; test: Number of toxic deaths/number of mice in a group of non tumored mice treated in parallel with the tumor-bearing mice and observed for 100 days at a dose 0.30 mg/kg; value given as 0/9; format: functional, Mus musculus; conditions: dose 0.3 mg/kg; procedure, shortened: as §1
[15] = tested on: B16; test: in vivo Antitumor activity against B16 melanoma cells at dose 300 ug/Kg /inj measured as mean survival time (MST); format: functional, Mus musculus
Procedure, shortened: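 B16 melanoma implanted ip on day 0 as 0.2 mL of a 1:5 (weight/volume) brei, in groups of nine BDF₁ mice; drugs given ip. MST is the median survival time in days, with the range of days of death of individual animals; % ILS is percent increase in life span, with survivors on day 65 over total injected.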

[16] = tested on: P388; test: Antitumor activity in P388/ADR (adriamycin resistant), in male BDF1 mice measured as optimal dose at dose 0.10-0.8 mg/kg
[17] = tested on: B16; test: In vivo antitumor activity against B16 melanoma cells at a optimal dose measured as %ILS (%increase life span) at a dose 300 micro g/Kg/inj; format: functional, Mus musculus
Procedure, shortened: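 BDF1 mice in groups of nine were implanted ip on day 0 with 0.2 mL of 1:5 (w/v) B16 melanoma brei; drugs were given ip. Survival is reported as median survival time in days with range, and as %ILS, with survivors counted on day 65 out of total injected.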

[18] = tested on: MC-38; test: Mean survival time of treated / untreated group x100. (number of over 100-day survivors/number of total mice in the group) at a dose 1.20 mg/kg; format: functional, Mus musculus; conditions: dose 1.2 mg/kg; procedure, shortened: as §4
[19] = organism: Rattus norvegicus; test: The formation of adrenochrome from epinephrine in the absence of SOD(super oxide dismutase); format: functional; procedure, shortened: as §3
[20] = tested on: MC-38; test: Activity against advanced carcinoma C38 tumor in CDF1 Mice at dose 0.15 mg/kg measured as % inhibition of tumor; format: functional; conditions: Mus musculus
[21] = tested on: MC-38; test: Activity against advanced carcinoma C38 tumor in CDF1 Mice at dose 0.60 mg/kg measured as % inhibition of tumor; format: functional; conditions: Mus musculus
[22] = tested on: MC-38; test: Mean survival time of treated / untreated group x100. (number of over 100-day survivors/number of total mice in the group) at a dose 0.30 mg/kg; format: functional, Mus musculus; conditions: dose 0.3 mg/kg; procedure, shortened: as §4
[23] = tested on: MC-38; test: Mean survival time of treated / untreated group x100. (number of over 100-day survivors/number of total mice in the group) at a dose 0.60 mg/kg; format: functional, Mus musculus; conditions: dose 0.6 mg/kg; procedure, shortened: as §4
[24] = tested on: MC-38; test: Mean survival time of treated / untreated group x100. (number of over 100-day survivors/number of total mice in the group) at a dose 3.0 mg/kg; format: functional, Mus musculus; procedure, shortened: as §4
[25] = tested on: MC-38; test: Number of toxic deaths/number of mice in a group of non tumored mice treated in parallel with the tumor-bearing mice and observed for 100 days at a dose 4.0 mg/kg; value given as 3/9; format: toxicity, organism-based; design: dose 4 mg/kg; conditions: mouse, in vivo, 2400 h; procedure, shortened: as §1
[26] = tested on: P388; test: Antitumor activity in P388/S(AMD sensitive) in male BDF1 mice measured as optimal dose; remark: listed apart in the source
[27] = tested on: MC-38; test: Activity against advanced carcinoma C38 Tumor in CDF1 Mice at dose 3.0 mg/Kg measured as % inhibition of tumor; format: functional; conditions: Mus musculus
[28] = tested on: P388; test: Antitumor activity in P388/ADR (adriamycin resistant), in male BDF1 mice measured as optimal dose at dose 2.5-4.5 mg/kg/ inj, ip
[29] = tested on: MC-38; test: Activity against advanced carcinoma C38 Tumor in CDF1 Mice at dose 2.0 mg/Kg measured as % inhibition of tumor; format: functional; conditions: Mus musculus
[30] = tested on: MC-38; test: Number of toxic deaths/number of mice in a group of non tumored mice treated in parallel with the tumor-bearing mice and observed for 100 days at a dose 3.0 mg/kg; value given as 0/9; format: functional, Mus musculus; procedure, shortened: as §1
[31] = tested on: MC-38; test: Mean survival time of treated / untreated group x100. (number of over 100-day survivors/number of total mice in the group) at a dose 4.0 mg/kg; format: functional, Mus musculus; procedure, shortened: as §4
[32] = tested on: MC-38; test: Activity against advanced carcinoma C38 Tumor in CDF1 Mice at dose 4.0 mg/Kg measured as % inhibition of tumor; format: functional; conditions: Mus musculus
[33] = tested on: MC-38; test: Number of toxic deaths/number of mice in a group of non tumored mice treated in parallel with the tumor-bearing mice and observed for 100 days at a dose 5.0 mg/kg; value given as 8/9; format: toxicity, organism-based; design: dose 5 mg/kg; conditions: mouse, in vivo, 2400 h; procedure, shortened: as §1
[34] = tested on: MC-38; test: Number of toxic deaths/number of mice in a group of non tumored mice treated in parallel with the tumor-bearing mice and observed for 100 days at a dose 2.0 mg/kg; value given as 0/9; format: functional, Mus musculus; procedure, shortened: as §1

Cc1c2oc3c(C)c4oc(-c5ccccc5)nc4c(C(=O)N[C@@H]4C(=O)N[C@H](C(C)C)C(=O)N5CCC[C@H]5C(=O)N(C)CC(=O)N(C)[C@@H](C(C)C)C(=O)O[C@@H]4C)c3nc-2c(C(=O)N[C@@H]2C(=O)N[C@H](C(C)C)C(=O)N3CCC[C@H]3C(=O)N(C)CC(=O)N(C)[C@@H](C(C)C)C(=O)O[C@@H]2C)c(N)c1=O
Toxic deaths [1]: 1 | pIC50 [2]: 6.24 | NADPH oxidation (nM min-1 (mg of protein)-1) [3]: 65 | inhibition in vivo at 1.2 mg/kg [4]: 88% | optimal dose [5]: 0.35 mg/kg | pIC50 [6]: 7.15 | Toxic deaths [7]: 4 | T/C [8]: 103% | pIC50 [9]: 6.11 | Adrenochrome formation [10]: Inhibited | inhibition in vivo at 0.3 mg/kg [11]: 70% | Toxic deaths [12]: 0 | pIC50 [13]: 7.17 | Toxic deaths [14]: 0 | MST [15]: 59 | optimal dose [16]: 0.6 mg/kg | ILS [17]: 103% | T/C [18]: 103% | Adrenochrome formation [19]: 18.8 nM min-1 (mg of protein)-1 | inhibition in vivo at 0.15 mg/kg [20]: 29% | inhibition in vivo at 0.6 mg/kg [21]: 83% | T/C [22]: 137% | T/C [23]: 170%

COc1cccc2c1C(=O)c1c(O)c3c(c(O)c1C2=O)C[C@@](O)(C(=O)CO)C[C@@H]3O[C@H]1C[C@H](N)[C@H](O)[C@H](C)O1 [DOXORUBICIN]
T/C [24]: 98% | Toxic deaths [25]: 3 | optimal dose [26]: 3 mg/kg | inhibition in vivo at 3 mg/kg [27]: 70% | optimal dose [28]: 3.5 mg/kg | inhibition in vivo at 2 mg/kg [29]: 29% | Toxic deaths [30]: 0 | T/C [31]: 250% | inhibition in vivo at 4 mg/kg [32]: 93% | Toxic deaths [33]: 8 | Toxic deaths [34]: 0
